We go through 6 compounds from ChEMBL document CHEMBL1154500, “Mechanism-based inhibitors of MenE, an acyl-CoA synthetase involved in bacterial menaquinone biosynthesis” (Bioorg Med Chem Lett, 2008).

Test [1] in a line: Inhibition of Escherichia coli Histidine6-tagged 20 nM MenE expressed in Escherichia coli BL21 cells coexpressing Mycobacterium tuberculosis Histidine6-tagged 7.2 uM MenB assessed as formation of DHNA-CoA by coupled assay. In outline: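 Coupled MenE–MenB assay. E. coli MenE and M. tuberculosis MenB each carried an N-terminal His6 tag, were expressed separately in E. coli BL21, and were affinity-purified. Reactions contained MenB (7.2 μM), ATP, CoA and OSB (each 240 μM), and inhibitor (0–200 μM), and were started by adding MenE (20 nM final). DHNA-CoA formation was followed at 392 nm to derive IC50.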

For test [2], the system named is Mycolicibacterium smegmatis. Briefly: Growth inhibition of Mycobacterium smegmatis upto 300 uM. In kind it is functional, organism-based.
Test [3] in a line: Inhibition of Escherichia coli Histidine6-tagged 5 uM MenE expressed in Escherichia coli BL21 cells coexpressing Mycobacterium tuberculosis Histidine6-tagged 100 nM MenB assessed as formation of DHNA-CoA by coupled assay. In outline: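 Counter-assay in the coupled format using separately purified His6-tagged E. coli MenE and M. tuberculosis MenB. MenB was limiting (100 nM) and MenE in excess (5 μM), to test for direct MenB inhibition. The read-out was DHNA-CoA formation.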

Active and inactive are the calls of the source. The rule behind the calls is not given here.

As a reminder, the IC50 is the concentration that inhibits the measured activity by half. As for `C=C(CCC(=O)NS(=O)(=O)OC[C@H]1O[C@@H](n2cnc3c(N)ncnc32)[C@H](O)[C@@H]1O)c1ccccc1C(=O)OC`, in test [1], the half-inhibitory concentration (IC50) was greater than 200 µM. Besides, the inhibition entry in test [2] and in test [3] was “inactive” each time.

Turning to `COC(=O)c1ccccc1C(=O)CCC(=O)NS(=O)(=O)OC[C@H]1O[C@@H](n2cnc3c(N)ncnc32)[C@H](O)[C@@H]1O`, the IC50 in test [1] worked out at 38 µM. In addition, the inhibition result in test [2] and in test [3] was “inactive” throughout.

Regarding `COC(=O)c1ccccc1C(=O)CCC(=O)NS(=O)(=O)NC[C@H]1O[C@@H](n2cnc3c(N)ncnc32)[C@H](O)[C@@H]1O`, in test [1], the IC50 turned out to be 34.1 µM. Besides, the inhibition result in test [2] and in test [3] was “inactive” each time.

For `COC(=O)c1ccccc1C(=O)CC/C=C/S(=O)(=O)NC[C@H]1O[C@@H](n2cnc3c(N)ncnc32)[C@H](O)[C@@H]1O`, the 50% inhibitory concentration (IC50) in test [1] is 5.7 µM. Besides, the inhibition result in test [2] and in test [3] was “inactive” throughout.

For the compound `C=C(CC/C=C/S(=O)(=O)NC[C@H]1O[C@@H](n2cnc3c(N)ncnc32)[C@H](O)[C@@H]1O)c1ccccc1C(=O)OC`, the IC50 in test [1] is greater than 200 µM. The inhibition result in test [2] and in test [3] was “inactive” throughout.

Turning to `C=C(CCC(=O)NS(=O)(=O)NC[C@H]1O[C@@H](n2cnc3c(N)ncnc32)[C@H](O)[C@@H]1O)c1ccccc1C(=O)OC`, the IC50 in test [1] is greater than 200 µM. For the same compound, the inhibition entry in test [2] and in test [3] was “inactive” each time.
